Broadly, the pEC50 is the EC50 on a negative log10 scale, so that one unit is a factor of ten. What is called pIC50 is −log10 of the IC50, conventionally taken in molar units. Low readings indicate a large IC50, high ones a small IC50.

28 molecules from ChEMBL document CHEMBL4732055, “Discovery of fast-acting dual-stage antimalarial agents by profiling pyridylvinylquinoline chemical space via copper catalyzed azide-alkyne cycloadditions” (Eur J Med Chem, 2021) can be followed below.

The test system of data set [1] is Plasmodium falciparum. Put plainly: Antiplasmodial activity against chloroquine-resistant Plasmodium falciparum Dd2 infected in erythrocytes assessed as reduction in parasite growth after 72 hrs by SYBR green I staining based fluorescence assay. The class given is functional, organism-based. As to conditions: Dd2, Erythrocyte. Summed up:
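Asexual P. falciparum cultures at 1% parasitemia and 1% hematocrit, given serial dilutions in DMSO (0.1% maximum), were incubated 72 h at 37 °C in 5% CO2. Plates were frozen, thawed and lysed with Tris/saponin/EDTA/Triton X-100 buffer containing SYBR Green I, then kept 1 h dark at room temperature. Fluorescence was read at 485 excitation/530 emission. EC50 came from non-linear dose-response curves.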

Data set [2] relates to Plasmodium falciparum. Put plainly: Parasiticidal activity against chloroquine-resistant Plasmodium falciparum Dd2 infected in erythrocytes assessed as reduction in parasitemia at 50 nM incubated for 24 to 48 hrs followed by compound washout and then incubated for 96 hrs by Giemsa staining based microscopic analysis. The class given is functional, organism-based. The following applies: time 24-48 hrs.

In data set [3] the test system is Plasmodium falciparum. Put plainly: Parasiticidal activity against chloroquine-resistant Plasmodium falciparum Dd2 infected in erythrocytes assessed as reduction in parasitemia at 6.6 nM incubated for 6 to 12 hrs followed by compound washout and then incubated for 96 hrs by Giemsa staining based microscopic analysis. Type of data set: functional, organism-based. The following applies: time 6-12 hrs.

In data set [4] the test system is Plasmodium falciparum. Put plainly: Antiplasmodial activity against chloroquine-sensitive Plasmodium falciparum 3D7 infected in erythrocytes assessed as reduction in parasite growth after 72 hrs by SYBR green I staining based fluorescence assay. Type of data set: functional, organism-based. The following applies: 3D7, Erythrocyte. Summed up: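 Compound dilutions in DMSO (max 0.1% DMSO) added to P. falciparum culture at 1% parasitemia, 1% hematocrit; 72 h at 37 °C, 5% CO2. Plates frozen, thawed, lysed with buffer containing saponin, Triton X-100, EDTA and SYBR Green I; 1 h dark at room temperature; fluorescence ex 485/em 530. EC50 from non-linear dose-response curves.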

Another data set has as its system HepG2. Put plainly: Cytotoxicity against human HepG2 cells assessed as reduction in cell viability after 48 hrs by MTS assay. The class given is cell-based. The following applies: HepG2, 48 h. Summed up:
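HepG2 cells seeded at 2250 per well, grown 24 h at 37 °C, 5% CO2. Serial compound dilutions starting at 25 μM added for a further 48 h. MTS reagent added for 3 h at 37 °C; viability read as absorbance at 490 nm.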
In general terms: Tetrazolium assays rely on reduction of a dye to a coloured formazan, in cell work by metabolically active cells.

Data set [5] relates to Hemozoin. Put plainly: Inhibition of beta-hematin formation at 12.5 to 200 uM after 16 hrs by inverted microscopic analysis. As to conditions: dose 12.5-200 µM.
The nature of data set [6]: Stability in mouse liver microsomes assessed as parent compound remaining at 1 uM after 15 mins in presence of NADPH regenerating system by LC/MS analysis. The class given is ADME, Microsome. The following applies: read-out: Stabilty. Summed up: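 Compound at 1 μM final (from 25 μM DMSO stock) with 0.5 mg/mL mouse liver microsomes, NADPH-regenerating system (1.3 mM NADP, 3.3 mM glucose 6-phosphate, 3.3 mM MgCl2, 0.4 U/mL G6PDH) in 0.1 M potassium phosphate pH 7.4, 37 °C with shaking. Aliquots quenched in cold acetonitrile, centrifuged, quantified by LC/MS as percent parent remaining relative to T = 0; CLint and t1/2 reported.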

For data set [7], the system named is Plasmodium falciparum. Put plainly: Antimalarial activity against Plasmodium falciparum RKL9 gametocytes incubated for 48 hrs by Giemsa staining based assay. Type of data set: functional, organism-based. The following applies: RKL9, 48 h.
Data set [8] concerns Plasmodium falciparum. Put plainly: Antiplasmodial activity against synchronized chloroquine-resistant Plasmodium falciparum Dd2 assessed as reduction in DNA content at 5 times of EC50 treated with compound at 6 to 30 hrs post invasion measured after 12 hrs by YOYO-1 staining-based flow cytometric analysis. Type of data set: functional, organism-based.
The subject of data set [9] is Hemozoin. Put plainly: Inhibition of beta-hematin formation after 16 hrs by inverted microscopic analysis.
The test system of data set [10] is Plasmodium falciparum. Put plainly: Antiplasmodial activity against synchronized chloroquine-resistant Plasmodium falciparum Dd2 assessed as reduction in DNA content at 5 times of EC50 treated with compound at 42 hrs post invasion measured after 12 hrs by YOYO-1 staining-based flow cytometric analysis. The class given is functional, organism-based.
Data set [11] has as its system Plasmodium falciparum. Put plainly: Antiplasmodial activity against synchronized chloroquine-resistant Plasmodium falciparum Dd2 assessed as morphological changes at 5 times of EC50 treated with compound at 6 hrs post invasion and measured after 12 hrs by Giemsa staining-based microscopic analysis. Type of data set: functional, organism-based. The method in brief:
(§1)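 Samples taken at 12 h intervals were made into Giemsa-stained thin smears and scored by microscopy for intraerythrocytic stage and development, against untreated control cultures.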

For data set [12], the system named is Plasmodium falciparum. Put plainly: Antiplasmodial activity against synchronized chloroquine-resistant Plasmodium falciparum Dd2 assessed as appearance of large vacuoles at 5 times of EC50 treated with compound at 6 to 42 hrs post invasion and measured after 12 hrs by Giemsa staining-based microscopic analysis. Type of data set: functional, organism-based. The method in brief: as §1

Data set [13] deals with Plasmodium falciparum. Put plainly: Parasiticidal activity against chloroquine-resistant Plasmodium falciparum Dd2 infected in erythrocytes assessed as reduction in parasitemia at 5 times of EC50 incubated for 6 to 12 hrs followed by compound washout and then incubated for 96 hrs by Giemsa staining based microscopic analysis. As to conditions: time 6-12 hrs. Type of data set: functional, organism-based.

The subject of data set [14] is Plasmodium falciparum. Put plainly: Antiplasmodial activity against synchronized chloroquine-resistant Plasmodium falciparum Dd2 assessed as prevention of parasite cell cycle progression at 5 times of EC50 treated with compound at 6 to 30 hrs post invasion and measured after 12 hrs by Giemsa staining-based microscopic analysis. Type of data set: functional, organism-based. The method in brief:
as §1

Data set [15] has as its system Plasmodium falciparum. Put plainly: Antiplasmodial activity against synchronized chloroquine-resistant Plasmodium falciparum Dd2 assessed as effect on schizont maturation and reinvasion of merozoite at 5 times of EC50 treated with compound at 42 hrs post invasion and measured after 12 hrs by Giemsa staining-based microscopic analysis. The class given is functional, organism-based. The method in brief: as §1

In data set [16] the test system is Plasmodium falciparum. Put plainly: Antiplasmodial activity against early stage (II/III) gametocytes of Plasmodium falciparum 3D7 harboring luc7 incubated for 72 hrs by ONE-Glo luciferase assay. Type of data set: functional, organism-based. The following applies: 3D7, 72 h. Summed up: (§2)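 Gametocytes of the 3D7 luc7 line were induced by nutrient starvation and cleared of asexual parasites with heparin-treated medium. Stage II-III or IV-V gametocytes were Percoll-purified, and 50,000 per well were exposed 72 h to a 19-point gradient (0.038 nM to 10 μM). Read-out was ONE-Glo luciferase after 5 min with reagent. EC50 came from four-parameter variable-slope nonlinear regression.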

The test system of data set [17] is Plasmodium falciparum. Put plainly: Antiplasmodial activity against late stage (IV/V) gametocytes of Plasmodium falciparum 3D7 harboring luc7 incubated for 72 hrs by ONE-Glo luciferase assay. The class given is functional, organism-based. As to conditions: 3D7, 72 h. Summed up: as §2

Molecules are shown by their SMILES. pEC50, pIC50: −log10 of the molar value. Activity calls are given as the source filed them. The rule behind the calls is not given here.

On to `OCCN1CCN(Cc2cn(-c3cc(/C=C/c4ccncc4)nc4ccc(Cl)cc34)nn2)CC1`, for which, in the data set on Plasmodium falciparum [1], the pEC50 was 5.78.

As to `C[C@H]1[C@@H](O)O[C@@H]2O[C@@]3(C)CC[C@H]4[C@H](C)CC[C@@H]1[C@@]24OO3`, in the data set on Plasmodium falciparum [2], the result was Active.

For the molecule `CCN(CC)Cc1cn(-c2cc(/C=C/c3ccncc3)nc3ccc(Cl)cc23)nn1`, the pEC50 in the data set on Plasmodium falciparum [1] was 5.88.

Consider `CN1CCN(Cc2cn(CCNc3cc(/C=C/c4ccncc4)nc4ccc(Cl)cc34)nn2)CC1`, for which the pEC50 in the data set on Plasmodium falciparum [1] is under 5.00.

For the molecule `O=C1C(O)=C([C@H]2CC[C@H](c3ccc(Cl)cc3)CC2)C(=O)c2ccccc21`, the outcome with Plasmodium falciparum [3] was Active.

With `Clc1ccc2nc(/C=C/c3ccncc3)cc(NCCCCn3cc(CN4CCCC4)nn3)c2c1`, the pEC50 in the data set with Plasmodium falciparum [1] is 6.16; in the data set with Plasmodium falciparum [4] it was 6.28; in the data set on HepG2, under 4.60.

Consider `Clc1ccc2nc(/C=C/c3ccncc3)cc(-n3cc(CN4CCCC4)nn3)c2c1`, for which, in the data set on Plasmodium falciparum [1], the pEC50 was 5.78.

For the molecule `O=C1c2ccccc2C(=O)N1Cc1cn(-c2cc(/C=C/c3ccncc3)nc3ccc(Cl)cc23)nn1`, the pEC50 in the data set with Plasmodium falciparum [1] is 5.06.

Regarding `OCCN1CCN(Cc2cn(CCCCNc3cc(/C=C/c4ccncc4)nc4ccc(Cl)cc34)nn2)CC1`, the negative logarithm of the EC50 (pEC50) is 6.17 in the data set with Plasmodium falciparum [1], 6.19 in the data set with Plasmodium falciparum [4] and under 4.60 with HepG2.

As to `Clc1ccc2nc(/C=C/c3ccncc3)cc(NCCn3cc(Cn4cccn4)nn3)c2c1`, in the data set on Plasmodium falciparum [1], the pEC50 was 5.93.

As to `Clc1ccc2nc(/C=C/c3ccncc3)cc(NCCn3cc(CN4CCOCC4)nn3)c2c1`, the pEC50 in the data set with Plasmodium falciparum [1] is 5.73.

For `CCN(CC)CCCC(C)Nc1ccnc2cc(Cl)ccc12` (stereo unspecified), the inhibition result in the data set on Hemozoin [5] is “Active”.

`Clc1ccc2nc(/C=C/c3ccncc3)cc(NCCCCn3cc(CN4CCOCC4)nn3)c2c1`: the pEC50 was 6.77 with Plasmodium falciparum [1], 6.64 in the data set on Plasmodium falciparum [4] and under 4.60 in the data set with HepG2. For the same molecule, the remaining at 0.25 h, 1 µM in data set [6] was under 50%.

As for `Clc1ccc2nc(/C=C/c3ccncc3)cc(NCCn3cc(CN4CCCC4)nn3)c2c1`, the pEC50 with Plasmodium falciparum [1] is 5.53.

Consider `CN1CCN(Cc2cn(-c3cc(/C=C/c4ccncc4)nc4ccc(Cl)cc34)nn2)CC1`, for which the pEC50 in the data set on Plasmodium falciparum [1] is under 5.00.

For `O=C1c2ccccc2C(=O)N1Cc1cn(CCCCNc2cc(/C=C/c3ccncc3)nc3ccc(Cl)cc23)nn1`, in the data set on Plasmodium falciparum [1], the pEC50 was 6.00.

Take `Clc1ccc2nc(/C=C/c3ccncc3)cc(NCCCCn3cc(Cn4cccn4)nn3)c2c1`: the figures for the pEC50 with Plasmodium falciparum [1], in the data set with Plasmodium falciparum [4] and in the data set with HepG2 were 6.46, 6.55 and 4.67, respectively. Also, the remaining at 0.25 h, 1 µM in data set [6] is under 50%.

For the molecule `O=C1c2ccccc2C(=O)N1Cc1cn(CCNc2cc(/C=C/c3ccncc3)nc3ccc(Cl)cc23)nn1`, the pEC50 with Plasmodium falciparum [1] is 5.97.

With `Clc1ccc2nc(/C=C/c3ccncc3)cc(NCCn3cc(CN4CCCCC4)nn3)c2c1`, the pEC50 with Plasmodium falciparum [1] is 6.26; with Plasmodium falciparum [4] it was 6.33; in the data set with HepG2, 4.87.

On to `Clc1ccc2nc(/C=C/c3ccncc3)cc(-n3cc(CN4CCCCC4)nn3)c2c1`, for which, in the data set on Plasmodium falciparum [1], the pEC50 is 5.91.

On to `O=C1S/C(=C\c2ccccc2)C(=O)N1Cc1cn(CCNc2cc(/C=C/c3ccncc3)nc3ccc(Cl)cc23)nn1`, for which the pEC50 in the data set with Plasmodium falciparum [1] was 6.62; in the data set with Plasmodium falciparum [4] it was 6.36; in the data set with HepG2 it was 5.24. Also, the remaining at 0.25 h, 1 µM in data set [6] was under 50%.

As to `CCN(CC)Cc1cn(CCNc2cc(/C=C/c3ccncc3)nc3ccc(Cl)cc23)nn1`, the pEC50 in the data set on Plasmodium falciparum [1] was 5.88.

For `CN1CCN(Cc2cn(CCCCNc3cc(/C=C/c4ccncc4)nc4ccc(Cl)cc34)nn2)CC1`, the pEC50 in the data set on Plasmodium falciparum [1] was 6.80; in the data set on Plasmodium falciparum [4], 6.80; with HepG2, 4.80. Moreover, the remaining at 0.25 h, 1 µM in data set [6] is under 50%.

Regarding `O=C1S/C(=C\c2ccccc2)C(=O)N1Cc1cn(CCCCNc2cc(/C=C/c3ccncc3)nc3ccc(Cl)cc23)nn1`, the values for the pEC50 with Plasmodium falciparum [1], in the data set with Plasmodium falciparum [4] and in the data set with HepG2 were 6.22, 6.48 and under 4.60, respectively.

With `OCCN1CCN(Cc2cn(CCNc3cc(/C=C/c4ccncc4)nc4ccc(Cl)cc34)nn2)CC1`, in the data set with Plasmodium falciparum [1], the pEC50 is 5.37.

Consider `Clc1ccc2nc(/C=C/c3ccncc3)cc(-n3cc(CN4CCOCC4)nn3)c2c1`, for which the negative-log EC50 (pEC50) in the data set on Plasmodium falciparum [1] was under 5.00.

`O=C(Cn1cc(COc2ccc(Br)cc2)nn1)NCCNc1ccnc2cc(Cl)ccc12` gave a pIC50 in the data set with Plasmodium falciparum [7] of 5.07.

Take `Clc1ccc2nc(/C=C/c3ccncc3)cc(NCCCCn3cc(CN4CCCCC4)nn3)c2c1`: the result in the data set with Plasmodium falciparum [8], in the data set on Plasmodium falciparum [12], in the data set with Plasmodium falciparum [13] and in the data set on Plasmodium falciparum [14] was Active. The pEC50 in the data set with Plasmodium falciparum [1] is 7.40; in the data set on Plasmodium falciparum [4], 7.15; with HepG2 it was 5.26; in the data set on Plasmodium falciparum [16], 6.02; with Plasmodium falciparum [17], 6.05. The inhibition entry with Hemozoin [9] was “Dose-dependent effect”. Further, the outcome in the data set on Plasmodium falciparum [10], in the data set on Plasmodium falciparum [11] and with Plasmodium falciparum [15] was inactive. In addition, the remaining at 0.25 h, 1 µM in [6] was under 50%.
